{"source": "paper PMC3677025", "about": "(Pharmacological research : the official journal of the …, 2012)", "key": {"[1]": {"molecular_target": "T1, EphA4 (Mus musculus, UniProt Q03137)", "T1 sequence (Q03137 20-547 limits assumed)": "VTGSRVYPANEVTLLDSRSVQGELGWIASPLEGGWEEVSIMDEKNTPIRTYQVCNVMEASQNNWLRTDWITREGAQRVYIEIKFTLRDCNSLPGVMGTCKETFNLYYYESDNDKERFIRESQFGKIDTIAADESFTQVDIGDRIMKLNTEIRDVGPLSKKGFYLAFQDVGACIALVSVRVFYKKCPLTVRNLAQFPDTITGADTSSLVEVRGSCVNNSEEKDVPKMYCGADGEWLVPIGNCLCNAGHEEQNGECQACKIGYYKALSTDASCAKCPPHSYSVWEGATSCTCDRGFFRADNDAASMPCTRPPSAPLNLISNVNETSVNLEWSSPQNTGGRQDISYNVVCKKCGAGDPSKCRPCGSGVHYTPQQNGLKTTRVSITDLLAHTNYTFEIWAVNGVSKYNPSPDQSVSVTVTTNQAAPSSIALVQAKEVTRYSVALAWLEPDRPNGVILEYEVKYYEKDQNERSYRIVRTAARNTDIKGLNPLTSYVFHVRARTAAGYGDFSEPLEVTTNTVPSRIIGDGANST", "test": "EphA4 AP binding to immobilized KYL peptide", "settings": "for inhibition at 10 µM: read-out: (% Inhib.) EphA4 KYL; for (% Inhib.) EphA4 KYL: screen, compounds at 10 μM", "in_short": "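Biotinylated KYL peptide (biotin on the lysine of a C-terminal GSGSK linker) was captured on streptavidin-coated wells, with coating in borate buffer pH 8.7. Test compound (10 μM in 1% DMSO for screening; varied concentrations for confirmation) was added with ~0.35 nM mouse EphA4 ectodomain–AP from NIH3T3 supernatant in TBST. Bound AP was read at 405 nm with 1 mg/ml p-nitrophenylphosphate in SEAP buffer pH 9.8, minus AP-only background. Percent inhibition was taken relative to no-compound wells.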"}, "[2]": {"molecular_target": "T1, EphA4", "test": "ELISA, ephrin-A5 AP binding to immobilized EphA4 Fc", "in_short": "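Mouse EphA4 Fc was captured at 1 μg/ml on protein A wells. Ephrin-A5 AP (~0.01 nM for IC50) from HEK293 supernatant was added with test compound for 2 h in TBST and read with p-nitrophenylphosphate, minus Fc-only background. For reversibility, compound was incubated 2 h, washed 30 min, then ephrin-A5 AP added for 1 h. For mode of inhibition, ephrin-A5 AP was titrated per compound concentration and fitted one-site; Ki came from KD/Bmax versus inhibitor regression.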"}, "[3]": {"molecular_target": "T2, EphB4 (Mus musculus, UniProt P54761)", "T2 sequence (P54761 16-539)": "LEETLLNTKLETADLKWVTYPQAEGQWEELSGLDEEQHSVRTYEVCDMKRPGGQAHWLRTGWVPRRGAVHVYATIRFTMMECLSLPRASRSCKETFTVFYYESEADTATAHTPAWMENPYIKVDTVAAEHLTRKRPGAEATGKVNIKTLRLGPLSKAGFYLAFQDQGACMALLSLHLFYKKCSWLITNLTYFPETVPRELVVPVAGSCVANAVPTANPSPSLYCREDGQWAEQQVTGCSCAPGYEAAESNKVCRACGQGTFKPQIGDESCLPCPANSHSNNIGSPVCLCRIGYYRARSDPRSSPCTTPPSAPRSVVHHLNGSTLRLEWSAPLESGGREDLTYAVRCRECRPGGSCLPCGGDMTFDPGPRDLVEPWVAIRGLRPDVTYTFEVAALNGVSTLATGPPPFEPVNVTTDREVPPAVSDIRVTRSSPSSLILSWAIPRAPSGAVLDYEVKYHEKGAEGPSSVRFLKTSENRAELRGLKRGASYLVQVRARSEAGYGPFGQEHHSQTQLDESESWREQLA", "test": "ELISA, ephrin-B2 AP binding to immobilized EphB4 Fc", "settings": "for IC50: read-out: IC50 ± SE EphB4 ephrin-B2"}, "[4]": {"molecular_target": "EphA2 (Mus musculus, UniProt Q03145)", "sequence (Q03145 26-538)": "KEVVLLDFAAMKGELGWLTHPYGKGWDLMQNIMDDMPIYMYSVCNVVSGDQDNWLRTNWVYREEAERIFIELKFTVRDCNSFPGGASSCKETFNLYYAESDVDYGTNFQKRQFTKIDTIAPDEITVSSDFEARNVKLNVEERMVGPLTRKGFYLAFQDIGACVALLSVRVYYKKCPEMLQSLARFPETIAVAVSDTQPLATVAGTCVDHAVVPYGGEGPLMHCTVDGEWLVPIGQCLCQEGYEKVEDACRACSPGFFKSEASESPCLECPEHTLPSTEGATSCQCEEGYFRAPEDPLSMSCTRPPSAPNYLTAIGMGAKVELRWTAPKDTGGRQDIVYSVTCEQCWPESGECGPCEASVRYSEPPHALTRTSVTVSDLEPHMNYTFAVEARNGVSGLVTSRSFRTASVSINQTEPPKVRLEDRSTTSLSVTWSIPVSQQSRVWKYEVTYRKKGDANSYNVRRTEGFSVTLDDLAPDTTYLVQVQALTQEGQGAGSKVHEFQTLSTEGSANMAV", "test": "ELISA, ephrin-A5 AP binding to immobilized EphA2 Fc", "settings": "read-out: IC50 ± SE EphA2 ephrin-A5"}, "[5]": {"tested_on": "Eph receptors", "test": "ELISA, ephrin binding to panel of EphA and EphB receptors", "settings": "at 100 μM"}, "[6]": {"tested_on": "HUVECs", "test": "Capillary-like tube formation assay, HUVECs on Matrigel", "type": "cell-based, human", "settings": "at 10 μM, 18 hours", "in_short": "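HUVECs (2.3 × 10⁴) were seeded on Matrigel-precoated wells in complete HUVEC medium containing test compound or DMSO control and grown for 18 h. Polygons were counted from phase-contrast images, 2–4 pictures from each of 3–6 wells. Counts were compared with DMSO-only wells by one-way ANOVA with Dunnett's post-hoc test.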"}, "[7]": {"tested_on": "EphB6", "test": "ELISA, ephrin-B2 AP binding to immobilized EphB6 Fc", "settings": "at 100 μM", "in_short": "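Eph receptor Fc fusions were immobilized at 1 μg/ml in TBST on protein A-coated wells. Diluted ephrin AP fusion supernatant from transiently transfected HEK293 cells was added for 2 h with or without test compound; for IC50 it was at approximately 0.01 nM. Bound AP was read with p-nitrophenylphosphate, minus Fc-only background. IC50 came from a variable-slope log(inhibitor)–response fit, bottom constrained to 0.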"}, "[8]": {"molecular_target": "T3, EphB4 (Homo sapiens, UniProt P54760)", "T3 sequence (P54760 16-987)": "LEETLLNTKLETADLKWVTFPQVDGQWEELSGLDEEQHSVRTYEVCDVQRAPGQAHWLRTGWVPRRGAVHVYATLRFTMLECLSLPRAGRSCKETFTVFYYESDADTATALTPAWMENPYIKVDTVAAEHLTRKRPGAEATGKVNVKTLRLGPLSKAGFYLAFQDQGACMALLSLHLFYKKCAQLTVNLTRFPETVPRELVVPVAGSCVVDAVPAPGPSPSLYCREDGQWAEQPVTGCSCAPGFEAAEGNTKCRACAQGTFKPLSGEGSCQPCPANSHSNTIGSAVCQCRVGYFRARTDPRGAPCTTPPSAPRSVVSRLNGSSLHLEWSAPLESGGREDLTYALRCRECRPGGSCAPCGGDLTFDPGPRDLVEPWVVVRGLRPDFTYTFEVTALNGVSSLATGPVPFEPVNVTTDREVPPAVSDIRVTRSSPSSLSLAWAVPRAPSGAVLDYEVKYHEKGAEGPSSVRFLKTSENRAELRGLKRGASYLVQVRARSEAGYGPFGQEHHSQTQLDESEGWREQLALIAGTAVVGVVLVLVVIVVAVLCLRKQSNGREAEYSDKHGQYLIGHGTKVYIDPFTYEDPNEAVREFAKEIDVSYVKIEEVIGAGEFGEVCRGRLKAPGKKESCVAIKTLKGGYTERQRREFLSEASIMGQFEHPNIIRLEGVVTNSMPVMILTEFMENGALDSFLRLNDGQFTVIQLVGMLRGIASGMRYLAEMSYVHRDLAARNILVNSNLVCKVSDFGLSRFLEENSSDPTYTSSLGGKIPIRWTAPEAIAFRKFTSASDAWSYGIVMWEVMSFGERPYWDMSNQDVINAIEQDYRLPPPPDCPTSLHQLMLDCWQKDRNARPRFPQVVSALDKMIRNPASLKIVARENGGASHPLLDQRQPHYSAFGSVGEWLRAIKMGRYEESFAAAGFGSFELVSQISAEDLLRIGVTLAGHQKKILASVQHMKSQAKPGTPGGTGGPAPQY", "test": "Ephrin-B2 Fc-induced EphB4 phosphorylation in HUVECs", "type": "cell-based", "settings": "at 50 μM", "in_short": "(§1)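 HUVECs were serum-starved 1–2 h and preincubated 15 min with 50 μM test compound (DMSO ≤0.4% final). They were then stimulated 20 min with 0.25 μg/mL ephrin-A1 Fc plus 1.5 μg/mL ephrin-B2 Fc (preclustered with 3-fold anti-Fc), or Fc, with compound present. Lysates were made in modified RIPA with NaF and pervanadate. EphA2 (1 μg antibody) and EphB4 (20 μg antibody) immunoprecipitates were immunoblotted for phosphotyrosine; lysates were probed for receptors and β-actin.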"}, "[9]": {"molecular_target": "EphA2 (Homo sapiens, UniProt P29317)", "sequence (P29317 24-976)": "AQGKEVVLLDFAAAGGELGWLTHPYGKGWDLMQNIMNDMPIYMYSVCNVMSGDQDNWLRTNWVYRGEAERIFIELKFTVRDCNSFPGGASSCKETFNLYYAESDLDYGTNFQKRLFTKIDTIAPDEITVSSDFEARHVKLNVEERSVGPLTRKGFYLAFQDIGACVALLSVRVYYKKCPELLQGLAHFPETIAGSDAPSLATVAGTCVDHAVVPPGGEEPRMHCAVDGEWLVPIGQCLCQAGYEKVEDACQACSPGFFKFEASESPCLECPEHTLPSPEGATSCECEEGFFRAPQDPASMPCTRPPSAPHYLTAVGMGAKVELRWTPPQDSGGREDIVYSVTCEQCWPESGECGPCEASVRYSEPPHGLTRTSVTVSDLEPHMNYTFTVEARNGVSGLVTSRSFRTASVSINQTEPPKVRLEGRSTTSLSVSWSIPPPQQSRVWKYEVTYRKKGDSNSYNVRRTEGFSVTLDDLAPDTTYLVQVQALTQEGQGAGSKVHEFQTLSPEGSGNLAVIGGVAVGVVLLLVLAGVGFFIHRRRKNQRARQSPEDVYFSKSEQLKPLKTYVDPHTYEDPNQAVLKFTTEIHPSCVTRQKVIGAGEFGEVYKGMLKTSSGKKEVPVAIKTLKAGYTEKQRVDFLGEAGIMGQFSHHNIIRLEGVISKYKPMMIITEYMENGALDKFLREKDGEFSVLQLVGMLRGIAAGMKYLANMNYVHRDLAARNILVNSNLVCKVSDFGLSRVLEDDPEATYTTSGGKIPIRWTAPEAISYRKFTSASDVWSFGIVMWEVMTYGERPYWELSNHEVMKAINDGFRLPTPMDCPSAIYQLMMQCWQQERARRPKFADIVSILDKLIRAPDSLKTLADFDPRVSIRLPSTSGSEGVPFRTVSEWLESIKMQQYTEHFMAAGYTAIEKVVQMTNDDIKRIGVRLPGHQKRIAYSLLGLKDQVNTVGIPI", "test": "Ephrin-A1 Fc-induced EphA2 phosphorylation in HUVECs", "type": "cell-based", "settings": "at 50 μM", "in_short": "as §1"}, "[10]": {"settings": "read-out: IC50 ± SE EphA4 ephrin-A5"}}}
{"molecule": "O=C(O[C@@H]1Cc2c(O)cc(O)cc2O[C@@H]1c1cc(O)c(O)c(O)c1-c1c([C@H]2Oc3cc(O)cc(O)c3C[C@H]2O)cc(O)c(O)c1O)c1cc(O)c(O)c(O)c1", "note": "[2′,2′-bisepigallocatechin monogallate]", "values": [{"measurement": "inhibition at 10 µM", "setting": "[1]", "result": 80, "unit": "%"}]}
{"molecule": "O=C(O[C@@H]1Cc2c(O)cc(O)cc2O[C@@H]1c1cc(O)c(O)c(O)c1-c1c([C@H]2Oc3cc(O)cc(O)c3C[C@H]2OC(=O)c2cc(O)c(O)c(O)c2)cc(O)c(O)c1O)c1cc(O)c(O)c(O)c1", "note": "[2′,2‴-bisepigallocatechin digallate]", "values": [{"measurement": "(% Inhib.) EphA4 KYL", "setting": "[1]", "result": 76, "unit": "%"}]}
{"molecule": "O=C(O[C@@H]1Cc2c(O)cc(O)cc2O[C@@H]1c1ccc(O)c(O)c1)c1cc(O)c(O)c(O)c1", "note": "[epicatechin-3-monogallate, epicatechin-3-gallate]", "values": [{"measurement": "IC50", "setting": "[1]; read-out: IC50 ± SE EphA4 KYL", "result": "50 ± 6", "unit": "µM"}, {"measurement": "(% Inhib.) EphA4 KYL", "setting": "[1]", "result": "< 40", "unit": "%"}, {"measurement": "IC50", "setting": "[2]; [10]", "result": "> 200", "unit": "µM"}, {"measurement": "IC50", "setting": "[3]", "result": "> 200", "unit": "µM"}, {"measurement": "IC50", "setting": "[4]", "result": "> 200", "unit": "µM"}]}
{"molecule": "Oc1cc(O)c2c(c1)O[C@H](c1ccc(O)c(O)c1)[C@H](O)C2", "note": "[epicatechin]", "values": [{"measurement": "IC50", "setting": "[1]", "result": "190 ± 1.5", "unit": "µM"}, {"measurement": "inhibition at 10 µM", "setting": "[1]", "result": "< 40", "unit": "%"}, {"measurement": "IC50", "setting": "[2]", "result": "> 200", "unit": "µM"}]}
{"molecule": "Oc1cc(O)c2c(c1)O[C@H](c1cc(O)c(O)c(O)c1)[C@H](O)C2", "note": "[epigallotechin, epigallocatechin]", "values": [{"measurement": "IC50", "setting": "[1]", "result": "44 ± 13", "unit": "µM"}, {"measurement": "inhibition at 10 µM", "setting": "[1]", "result": "< 40", "unit": "%"}, {"measurement": "IC50", "setting": "[2]", "result": "> 200", "unit": "µM"}]}
{"molecule": "O=C(O)c1cc(O)c(=O)c2c(O)c(O)cc([C@H]3Oc4cc(O)cc(O)c4C[C@H]3O)c2c1", "note": "[epitheaflavic acid]", "values": [{"measurement": "(% Inhib.) EphA4 KYL", "setting": "[1]", "result": "less than 40%"}]}
{"molecule": "O=C(O)c1cc(O)c(=O)c2c(O)c(O)cc([C@H]3Oc4cc(O)cc(O)c4C[C@@H]3O)c2c1", "note": "[theaflavic acid]", "values": [{"measurement": "(% Inhib.) EphA4 KYL", "setting": "[1]", "result": "less than 40%"}]}
{"molecule": "O=c1c(O)cc([C@H]2Oc3cc(O)cc(O)c3C[C@H]2O)cc2c([C@H]3Oc4cc(O)cc(O)c4C[C@H]3O)cc(O)c(O)c12", "note": "[theaflavin]", "values": [{"measurement": "inhibition at 10 µM", "setting": "[1]", "result": "< 40", "unit": "%"}]}
{"molecule": "epigallocatechin-3-gallate [EGCG]", "values": [{"measurement": "inhibition of ephrin binding to many Eph receptors", "setting": "[5]", "result": "10–30%"}, {"measurement": "capillary-like tube formation", "setting": "[6]", "result": "significantly inhibits"}, {"measurement": "inhibition of ephrin binding to EphB6", "setting": "[7]", "result": "not detectably inhibited"}, {"measurement": "IC50", "setting": "[1]; read-out: IC50 ± SE EphA4 KYL", "result": "15 ± 1.8", "unit": "µM"}, {"measurement": "(% Inhib.) EphA4 KYL", "setting": "[1]", "result": "< 40", "unit": "%"}, {"measurement": "inhibition of ephrin-A5 binding to EphA4", "setting": "[2]; at 200 μM", "result": "~ 25%"}, {"measurement": "IC50", "setting": "[2]; [10]", "result": "> 200", "unit": "µM"}, {"measurement": "EphB4 phosphorylation in HUVECs", "setting": "[8]", "result": "does not strongly inhibit"}, {"measurement": "inhibition of ephrin binding to EphB4", "setting": "[3]; at 100 μM", "result": "not detectably inhibited"}, {"measurement": "IC50", "setting": "[3]", "result": "> 200", "unit": "µM"}, {"measurement": "IC50", "setting": "[4]", "result": "> 200", "unit": "µM"}, {"measurement": "EphA2 phosphorylation in HUVECs", "setting": "[9]", "result": "does not strongly inhibit"}]}
{"molecule": "theaflavin-3,3′-digallate [theaflavin-3,3′-digallate]", "values": [{"measurement": "(% Inhib.) EphA4 KYL", "setting": "[1]", "result": 65, "unit": "%"}]}
